# From ChEMBL document CHEMBL2086233, “D-proline-based peptidomimetic inhibitors of anthrax lethal factor” (Eur J Med Chem, 2012)
# Experiments:
# Lethal factor = target: T1, Lethal factor (Bacillus anthracis, UniProt P15917); assay: Inhibition of Bacillus anthracis lethal factor using protease substrate-2 assessed as release of p-nitroaniline measured for 10 mins by spectrophotometric assay
# T1 sequence (P15917 whole entry): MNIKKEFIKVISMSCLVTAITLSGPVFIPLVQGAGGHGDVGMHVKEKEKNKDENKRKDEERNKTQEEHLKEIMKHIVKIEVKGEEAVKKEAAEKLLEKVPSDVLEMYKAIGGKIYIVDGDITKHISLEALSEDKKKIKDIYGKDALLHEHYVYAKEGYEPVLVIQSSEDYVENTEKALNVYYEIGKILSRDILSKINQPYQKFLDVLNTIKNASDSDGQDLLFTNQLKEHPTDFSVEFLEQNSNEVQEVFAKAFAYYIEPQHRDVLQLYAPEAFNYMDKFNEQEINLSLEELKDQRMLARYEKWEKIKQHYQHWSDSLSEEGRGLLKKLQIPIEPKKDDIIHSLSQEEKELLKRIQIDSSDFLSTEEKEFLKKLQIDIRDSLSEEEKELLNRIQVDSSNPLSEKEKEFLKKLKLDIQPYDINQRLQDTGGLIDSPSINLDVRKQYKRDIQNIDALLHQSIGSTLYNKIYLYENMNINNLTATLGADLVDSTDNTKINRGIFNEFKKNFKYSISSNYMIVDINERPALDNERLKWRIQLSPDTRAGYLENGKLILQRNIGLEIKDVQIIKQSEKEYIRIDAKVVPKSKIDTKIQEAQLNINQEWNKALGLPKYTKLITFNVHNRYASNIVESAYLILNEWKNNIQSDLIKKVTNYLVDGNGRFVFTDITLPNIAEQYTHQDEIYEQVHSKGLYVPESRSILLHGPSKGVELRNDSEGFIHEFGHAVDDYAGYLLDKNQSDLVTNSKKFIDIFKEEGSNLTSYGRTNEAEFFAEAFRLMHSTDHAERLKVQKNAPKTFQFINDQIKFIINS
# How it was run: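 10 nM LF with lethal factor protease substrate II (pNA-tagged peptide) in 250 mM Na2HPO4, 150 mM NaCl, pH 7.4, 25 °C. A405 followed 10 min after enzyme addition. Inhibitor at five concentrations starting at 500 nM. IC50 by non-linear regression of the dose-response data. Experiments repeated twice.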
# [1] = target: T2, Lethal factor (Bacillus anthracis) (UniProt P15917); assay: Inhibition of Bacillus anthracis lethal factor using protease substrate-2 assessed as release of p-nitroaniline at 10 uM measured for 10 mins by spectrophotometric assay
# T2 sequence (whole entry): T1 sequence (P15917 whole entry)
# How it was run: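 Single fixed inhibitor concentration. A405 (p-nitroaniline release) followed 10 min after LF addition. % inhibition from initial velocity versus no-inhibitor control. Mean of three experiments.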
SMILES,IC50 (Lethal factor) [nM],inhibition [1] [%]
CCCCCCO[C@H]1CCN(S(=O)(=O)c2ccc(Cl)cc2)[C@H]1C(=O)NO,> 10000,–
O=C(NO)[C@H]1C[C@H](OCc2ccccc2)CN1S(=O)(=O)c1ccc(Cl)c(Cl)c1,–,16
O=C(/C=C/c1ccco1)N[C@H]1C[C@H](C(=O)NO)N(S(=O)(=O)c2ccc(Cl)c(Cl)c2)C1,–,22
O=C(N[C@H]1C[C@H](C(=O)NO)N(S(=O)(=O)c2ccc(Cl)c(Cl)c2)C1)c1cccs1,–,46
O=C(NO)[C@H]1[C@@H](OCc2ccccc2)CCN1S(=O)(=O)c1ccc(Cl)c(Cl)c1,1400,–
O=C(N[C@@H]1C[C@H](C(=O)NO)N(S(=O)(=O)c2ccc(Cl)c(Cl)c2)C1)c1cccs1,–,27
COc1ccc(C(=O)N[C@H]2C[C@H](C(=O)NO)N(S(=O)(=O)c3ccc(Cl)c(Cl)c3)C2)c(OC)c1,–,11
O=C(NO)[C@H]1C[C@@H](n2cc(-c3ccccc3)nn2)CN1S(=O)(=O)c1ccc(Cl)c(Cl)c1,–,8
O=C(NO)[C@H]1C[C@@H](OCc2ccccc2)CN1S(=O)(=O)c1ccc(Cl)c(Cl)c1,9500,50
O=C(NO)[C@H]1[C@@H](OCc2ccccc2)CCN1S(=O)(=O)c1ccc(Cl)cc1,1700,–
COc1ccc(C(=O)N[C@@H]2C[C@H](C(=O)NO)N(S(=O)(=O)c3ccc(Cl)c(Cl)c3)C2)c(OC)c1,2100,65
